Test results: ChEMBL document CHEMBL3414569, “Amino acid modified xanthone derivatives: novel, highly promising membrane-active antimicrobials for multidrug-resistant Gram-positive bacterial infections” (J Med Chem, 2015)
In brackets after ≈: the same amount, converted by molar mass. Activity calls are given as the source filed them.

Columns and labels:
Staphylococcus aureus [1] = experiment: Antimicrobial activity against Staphylococcus aureus DM4001 by broth macrodilution method; format: functional
Outline: (§1)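 Broth macrodilution MIC in Mueller Hinton broth following CLSI guidelines. Inoculum was prepared by direct colony suspension from an 18−20 h tryptic soy agar plate.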

Staphylococcus aureus [2] = experiment: Antimicrobial activity against methicillin resistant Staphylococcus aureus DM21455 by broth macrodilution method; format: functional; outline: as §1
Staphylococcus aureus [3] = experiment: Antimicrobial activity against methicillin resistant Staphylococcus aureus DM09809R by broth macrodilution method; format: functional; outline: as §1
Bacillus cereus = experiment: Antimicrobial activity against Bacillus cereus ATCC 11778 by broth macrodilution method; format: functional
Outline: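 CLSI broth macrodilution in Mueller Hinton broth. Inoculum was made by direct colony suspension from colonies on an 18−20 h tryptic soy agar plate. The value is the MIC.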

[4] = Induction of hemolysis in New Zealand white rabbit RBC after 1 hr; format: cell-based, Oryctolagus cuniculus, Erythrocyte; details: New Zealand white, red blood cells (RBC)
Outline: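 Fresh red blood cells isolated from New Zealand white rabbits. Lysis measured over a compound concentration series; HC50 taken as the concentration lysing 50% of RBCs.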

[5] = Retention time of the compound; format: physicochemical
Outline: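 Reverse-phase HPLC of 20 μL injections of a 10 μg/mL sample at 1 mL/min. Gradient: 5−55% ACN over 5 min, then 55−95% over 15 min.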

[6] = Selectivity index, ratio of HC50 for induction of hemolysis in New Zealand white rabbit RBC to MIC for Staphylococcus aureus DM4001
[7] = Selectivity index, ratio of HC50 for induction of hemolysis in New Zealand white rabbit RBC to MIC for Staphylococcus aureus DM21455
[8] = Selectivity index, ratio of HC50 for induction of hemolysis in New Zealand white rabbit RBC to MIC for Staphylococcus aureus DM09809R
[9] = Selectivity index, ratio of HC50 for induction of hemolysis in New Zealand white rabbit RBC to MIC for Bacillus cereus ATCC 11778
Staphylococcus aureus [10] = experiment: Antimicrobial activity against methicillin sensitive Staphylococcus aureus isolates by broth macrodilution method; format: functional
Staphylococcus aureus [11] = experiment: Antimicrobial activity against vancomycin-intermediate sensitive Staphylococcus aureus isolates by broth macrodilution method; format: functional
Staphylococcus aureus [12] = experiment: Antimicrobial activity against methicillin resistant Staphylococcus aureus isolates by broth macrodilution method; format: functional
Staphylococcus aureus [13] = experiment: Antimicrobial activity against epidemic methicillin resistant Staphylococcus aureus isolates by broth macrodilution method; format: functional
Staphylococcus aureus [14] = experiment: Antimicrobial activity against multidrug resistant Staphylococcus aureus isolates by broth macrodilution method; format: functional
[15] = system: Staphylococcus epidermidis; experiment: Antimicrobial activity against Staphylococcus epidermidis isolates by broth macrodilution method; format: functional
Enterococcus [16] = experiment: Antimicrobial activity against vancomycin-sensitive Enterococcus isolates by broth macrodilution method; format: functional
Enterococcus [17] = experiment: Antimicrobial activity against vancomycin-resistant Enterococcus isolates by broth macrodilution method; format: functional
Streptococcus = experiment: Antimicrobial activity against Streptococcus isolates by broth macrodilution method; format: functional
Corynebacterium jeikeium = experiment: Antimicrobial activity against Corynebacterium jeikeium isolates by broth macrodilution method; format: functional
Listeria monocytogenes = experiment: Antimicrobial activity against Listeria monocytogenes isolates by broth macrodilution method; format: functional
Staphylococcus aureus [18] = experiment: Bactericidal activity against methicillin resistant Staphylococcus aureus DM21455 assessed as induction of bacterial killing at 1 times MIC after 1 hr by cell counting based time kill assay; format: functional
Outline: (§2)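 Time-kill at 35 °C with colonies taken from an 18−20 h tryptic soy agar plate and suspended in CA-MHB at 10^5−10^6 CFU/mL, then drug added. Aliquots taken at set times were diluted 10-fold serially in D/E neutralization broth, spread on tryptic soy agar, incubated 48−72 h at 35 °C, and colonies counted. Strains: MRSA DM21455, vanA and vanB VRE.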

Staphylococcus aureus [19] = experiment: Bactericidal activity against methicillin resistant Staphylococcus aureus DM21455 assessed as induction of bacterial killing at 2 times MIC after 30 mins by cell counting based time kill assay; format: functional; outline: as §2
Staphylococcus aureus [20] = experiment: Antimicrobial activity against Staphylococcus aureus ATCC 29213 by broth macrodilution method; format: functional; outline: as §1
Lipid bilayer [21] = experiment: Induction of vesicle leakage in DOPE/DOPG large unilamellar vesicles assessed as calcein release at 1/16 compound to lipid ratio by fluorescence assay; format: functional
Outline: (§3)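 100 nm LUVs (DOPE/DOPG 75/25 or DOPC) made by film hydration in 80 mM calcein, 50 mM HEPES, 100 mM NaCl, 0.3 mM EDTA, pH 7.4. Then 7 freeze–thaw cycles, 15 extrusions and Sephadex G-50 clean-up. Compound added from DMF (<0.2%) at 50 μM final phospholipid. Fluorescence read at ex 490/em 520 nm for 30 min; 0.1% Triton X-100 set 100% lysis; three independent experiments.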

Staphylococcus aureus [22] = experiment: Antimicrobial activity against Staphylococcus aureus ATCC 29213 at 0.5 times MIC measured after 17 passages by multistep passage drug resistance selection study relative to wild type Staphylococcus aureus ATCC 29213 before passage; format: functional
Outline: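 Multipassage selection in S. aureus ATCC29213 across an eight-concentration dilution series. Growth was read after 20−22 h. Bacteria growing at 0.5 × MIC were repassaged into a fresh series, 17 passages in total. Resistance was defined as a more than 4-fold rise over the initial MIC.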

Lipid bilayer [23] = experiment: Induction of vesicle leakage in DOPC large unilamellar vesicles assessed as calcein release at 1/16 compound to lipid ratio by fluorescence assay; format: functional; outline: as §3
Lipid bilayer [24] = experiment: Binding affinity to DOPE/DOPG large unilamellar vesicles by 1D 1H NMR spectroscopy
Outline: (§4)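 Liposomes prepared as for the leakage LUVs: 30 mM DOPE/DOPG (75:25) or 30 mM DOPC. 1D 1H spectra of 1 mM compound recorded in water and in each liposome type at 600 MHz, 25 °C.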

Staphylococcus aureus [25] = experiment: Antimicrobial activity against teicoplanin intermediate resistant Staphylococcus aureus isolates by broth macrodilution method; format: functional
Lipid bilayer [26] = experiment: Binding affinity to DOPC large unilamellar vesicles by 1D 1H NMR spectroscopy; outline: as §4
Staphylococcus aureus [27] = experiment: Antimicrobial activity against methicillin resistant Staphylococcus aureus DM21455 in absence of 4% BSA by broth macrodilution method; format: functional; outline: as §1
Staphylococcus aureus [28] = experiment: Antimicrobial activity against methicillin resistant Staphylococcus aureus DM21455 in presence of 4% BSA by broth macrodilution method; format: functional
Outline: (§5)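 MIC by CLSI broth macrodilution in Mueller Hinton broth, with BSA added to the bacterial suspension at a final 4% w/v. Inoculum was made by direct colony suspension from an 18−20 h tryptic soy agar plate.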

Staphylococcus aureus [29] = experiment: Antimicrobial activity against Staphylococcus aureus ATCC 29213 in absence of 4% BSA by broth macrodilution method; format: functional; outline: as §1
Staphylococcus aureus [30] = experiment: Antimicrobial activity against Staphylococcus aureus ATCC 29213 in presence of 4% BSA by broth macrodilution method; format: functional; outline: as §5
Mus musculus [31] = experiment: Toxicity in C57BL6 mouse eye assessed as induction of toxicity related clinical signs at 3 mg/ml applied topically 5 times/day for 4 days; format: organism-based; details: in vivo, topical_or_ocular, 96 h
Outline: (§6)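 Three healthy wild-type C57BL6 mice (6−8 weeks) per treatment received 0.5, 1 or 3 mg/mL compound in 10 mM PBS. Applied topically to the eye 5 times/day for 4 days. Corneal clarity checked daily through day 4 by slit-lamp biomicroscopy; histological sections also inspected.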

Mus musculus [32] = experiment: Toxicity in C57BL6 mouse eye assessed as effect on corneal clarity at 3 mg/ml applied topically 5 times/day for 4 days by slit lamp biomicroscopy; format: organism-based, Cornea; details: in vivo, topical_or_ocular, 96 h; outline: as §6
Mus musculus [33] = experiment: Toxicity in C57BL6 mouse eye assessed as effect on wound closure at 3 mg/ml applied topically 5 times/day for 4 days by slit lamp biomicroscopy; format: organism-based; details: in vivo, topical_or_ocular, 96 h
Mus musculus [34] = experiment: Toxicity in C57BL6 mouse eye assessed as inflammatory response at 3 mg/ml applied topically 5 times/day for 4 days by slit lamp biomicroscopy; format: organism-based; details: in vivo, topical_or_ocular, 96 h; outline: as §6
Staphylococcus aureus [35] = experiment: Antimicrobial activity against Staphylococcus aureus ATCC 29213 infected in mouse cornea infection model assessed as reduction in viable bacterial count at 0.3% solution applied topically 5 times/day dosed 1 day after infection relative to control; format: functional
Outline: (§7)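 Mouse cornea given three superficial 1 mm scratches on one eye under ketamine/xylazine, then 10 μL of S. aureus ATCC 29213 suspension (1 × 10^8 CFU/mL in USP phosphate buffer) applied topically. Treated topically 5 times/day from day 1 postinfection; PBS negative control; 4 mice/group killed on days 1, 2 and 3. Corneas homogenized in 0.9% NaCl with 0.25% BSA, plated in duplicate on TSA (48 h, 35 °C); log10 CFU/cornea.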

Staphylococcus aureus [36] = experiment: Antimicrobial activity against Staphylococcus aureus ATCC 29213 infected in mouse cornea infection model assessed as reduction in viable bacterial count at 0.02% solution applied topically 5 times/day dosed 1 day after infection relative to control; format: functional; outline: as §7

In the case of `COC(=O)[C@H](CCCNC(=N)N)NC(=O)COc1cc2oc3cc(OCC(=O)N[C@@H](CCCNC(=N)N)C(=O)OC)c(OC)c(CC=C(C)C)c3c(=O)c2c(O)c1CC=C(C)C`, the MIC (Staphylococcus aureus [1]) is reported as 2 µg/mL (≈ 2.31 µM), the MIC (Staphylococcus aureus [2]) is reported as 3 µg/mL (≈ 3.46 µM) and the MIC (Staphylococcus aureus [3]) is reported as 3 µg/mL (≈ 3.46 µM). The MIC (Bacillus cereus) was 2 µg/mL (≈ 2.31 µM), the HC50 at 1 h [4] was 232 µg/mL and the Retention_time [5] was 7.96 min. The Selectivity Index [6] was 77, the Selectivity Index [7] was 77 and the Selectivity Index [8] was 77. It also gave a Selectivity Index [9] of 77, an MIC (Staphylococcus aureus [10]) of 2 µg/mL (≈ 2.31 µM) and an MIC (Staphylococcus aureus [11]) of 4 µg/mL (≈ 4.61 µM). The MIC (Staphylococcus aureus [12]) was 2 µg/mL (≈ 2.31 µM), the MIC (Staphylococcus aureus [13]) was 2 µg/mL (≈ 2.31 µM) and the MIC (Staphylococcus aureus [14]) was 2 µg/mL (≈ 2.31 µM). The MIC [15] was 2 µg/mL (≈ 2.31 µM), the MIC (Enterococcus [16]) was 2 µg/mL (≈ 2.31 µM) and the MIC (Enterococcus [17]) was 2 µg/mL (≈ 2.31 µM). It also gave an MIC (Streptococcus) of 4 µg/mL (≈ 4.61 µM), an MIC (Corynebacterium jeikeium) of 4 µg/mL (≈ 4.61 µM) and an MIC (Listeria monocytogenes) of 4 µg/mL (≈ 4.61 µM). For the same molecule, the Activity (Staphylococcus aureus [18]) was 99.9%, the Activity (Staphylococcus aureus [19]) was 99.9% and the MIC (Staphylococcus aureus [20]) was 3 µg/mL (≈ 3.46 µM). The Activity (Lipid bilayer [21]) was 68%, the Activity (Staphylococcus aureus [22]) was “Active” and the Activity (Lipid bilayer [23]) was 32%. The Activity (Lipid bilayer [24]) was “Active”, the MIC (Staphylococcus aureus [25]) was 2 µg/mL (≈ 2.31 µM) and the Activity (Lipid bilayer [26]) was “inactive”. The MIC (Staphylococcus aureus [27]) was 3.12 µg/mL (≈ 3.6 µM), the MIC (Staphylococcus aureus [28]) was 6.25 µg/mL and the MIC (Staphylococcus aureus [29]) was 1.56 µg/mL (≈ 1.8 µM). For the same molecule, the MIC (Staphylococcus aureus [30]) was 3.12 µg/mL, the Activity (Mus musculus [31]) was “Non-toxic” and the Activity (Mus musculus [32]) was “Non-toxic”. For the same molecule, the Activity (Mus musculus [33]) was “Non-toxic”, the Activity (Mus musculus [34]) was “Non-toxic” and the “inhibition (INH)” value (Staphylococcus aureus [35]) was 99.7%.
Molecule `CCN(CC)CCCCOc1cc2oc3cc(OCCCCN(CC)CC)c(OC)c(CC=C(C)C)c3c(=O)c2c(O)c1CC=C(C)C` has an MIC (Staphylococcus aureus [1]) of 2 µg/mL (≈ 3.01 µM), an MIC (Staphylococcus aureus [2]) of 0.5 µg/mL (≈ 0.752 µM) and an MIC (Staphylococcus aureus [3]) of 2 µg/mL (≈ 3.01 µM). It also gave an MIC (Bacillus cereus) of 3 µg/mL (≈ 4.51 µM), an HC50 at 1 h [4] of 20 µg/mL and a Selectivity Index [6] of 7. The Selectivity Index [7] was 7, the Selectivity Index [8] was 7 and the Selectivity Index [9] was 7. The Ratio (Staphylococcus aureus [36]) was under 1.
